Values after ≈ are worked out from the molar mass of the structure shown.
Tests used:
Salmonella typhimurium = experiment: Antibacterial activity against gram negative bacteria Salmonella Typhimurium was determined by twofold Micro-broth dilution assay; format: functional, organism-based, Salmonella enterica subsp. enterica serovar Typhimurium; settings: Salmonella enterica
Summary of the method: (§1)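 Broth microdilution with two-fold serial dilutions of compound added to pre-inoculated microtitre plates. Inoculum diluted in phosphate-buffered saline to 10^6 cfu/mL, then plated at a final 10^3 cells per 150 µL medium. Controls were medium plus inoculum and a solvent control at the highest-concentration solvent level. Plates incubated at 37 °C and read by OD at 600 nm. IC50 is the concentration giving 50% of control-inoculum growth.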

Sporothrix schenckii = experiment: Antifungal activity against Sporothrix schenck ii was determined by twofold Micro-broth dilution assay; format: functional, organism-based; settings: Sporothrix schenckii; read-out: IC50
Summary of the method: (§2)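 Fungal strains tested by two-fold serial broth microdilution in microtitre plates. Cells diluted in phosphate-buffered saline to 10^6 cfu/mL and inoculated at a final 10^3 cells per 150 µL medium. Medium/inoculum and solvent controls were included. Incubation at 28 °C, then OD read at 600 nm. IC50 is the concentration at which growth is 50% of the control inoculum.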

Candida albicans = experiment: Antifungal activity against Candida albicans was determined by twofold Micro-broth dilution assay; format: functional, organism-based; settings: Candida albicans; read-out: IC50; summary of the method: as §2
Cryptococcus neoformans = experiment: Antifungal activity against Cryptococcus neoformans was determined by twofold Micro-broth dilution assay; format: functional, organism-based; summary of the method: as §2
Salmonella typhi = experiment: Antibacterial activity against gram negative bacteria Salmonella typhi was determined by twofold Micro-broth dilution assay; format: functional, organism-based, Salmonella enterica subsp. enterica serovar Typhi; settings: Salmonella enterica
Streptococcus mutans = experiment: Antibacterial activity against gram positive bacteria Streptococcus mutans was determined by twofold Micro-broth dilution assay; format: functional, organism-based; summary of the method: as §1
Enterococcus faecalis = experiment: Antibacterial activity against gram positive bacteria Enterococcus faecalis was determined by twofold Micro-broth dilution assay; format: functional, organism-based; summary of the method: as §1
Shigella flexneri = experiment: Antibacterial activity against gram negative bacteria Shigella flexenerii was determined by twofold Micro-broth dilution assay; format: functional, organism-based; summary of the method: as §1
Aspergillus flavus = experiment: Antifungal activity against Aspergillus flavus was determined by twofold Micro-broth dilution assay; format: functional, organism-based; settings: Aspergillus flavus; read-out: IC50; summary of the method: as §2
Aspergillus niger = experiment: Antifungal activity against Aspergillus niger was determined by twofold Micro-broth dilution assay; format: functional, organism-based; settings: Aspergillus niger; read-out: IC50; summary of the method: as §2
Nannizzia gypsea = experiment: Antifungal activity against Microsporum gypseum was determined by twofold Micro-broth dilution assay; format: functional, organism-based; settings: Nannizzia gypsea; read-out: IC50; summary of the method: as §2
Trichophyton rubrum = experiment: Antifungal activity against Trichophyton rubrum was determined by twofold Micro-broth dilution assay; format: functional, organism-based; settings: Trichophyton rubrum; read-out: IC50; summary of the method: as §2
Histoplasma capsulatum = experiment: Antifungal activity against Histoplasma capsulatum was determined by twofold Micro-broth dilution assay; format: functional, organism-based
Summary of the method: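 Fungal broth microdilution. Cells were diluted to 10^6 cfu/mL in phosphate-buffered saline and seeded at a final 10^3 cells per well. Two-fold serial compound dilutions were added. Plates carried inoculum-only and solvent controls, the solvent matched to the highest concentration. After incubation at 28 °C, OD was read at 600 nm. IC50 is the concentration where growth is 50% of control.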

Escherichia coli = experiment: Antibacterial activity against gram negative bacteria Escherichia coli was determined by twofold Micro-broth dilution assay; format: functional, organism-based; summary of the method: as §1
[1] = tested on: Staphylococcus epidermidis; experiment: Antibacterial activity against gram positive bacteria Staphylococcus epidermidis was determined by twofold Micro-broth dilution assay; format: functional, organism-based; summary of the method: as §1
Staphylococcus aureus = experiment: Antibacterial activity against gram positive bacteria Staphylococcus aureus was determined by twofold Micro-broth dilution assay; format: functional, organism-based; summary of the method: as §1
Klebsiella aerogenes = experiment: Antibacterial activity against gram negative bacteria Enterobacter aerogens was determined by twofold Micro-broth dilution assay; format: functional, organism-based; summary of the method: as §1

| Structure (SMILES) | IC50 (Salmonella typhimurium) | IC50 (Sporothrix schenckii) | IC50 (Candida albicans) | IC50 (Cryptococcus neoformans) | IC50 (Salmonella typhi) | IC50 (Streptococcus mutans) | IC50 (Enterococcus faecalis) | IC50 (Shigella flexneri) | IC50 (Aspergillus flavus) | IC50 (Aspergillus niger) | IC50 (Nannizzia gypsea) | IC50 (Trichophyton rubrum) | IC50 (Histoplasma capsulatum) | IC50 (Escherichia coli) | IC50 [1] | IC50 (Staphylococcus aureus) | IC50 (Klebsiella aerogenes) |
| --- | --- | --- | --- | --- | --- | --- | --- | --- | --- | --- | --- | --- | --- | --- | --- | --- | --- |
| C[C@H](CCC(=O)N[C@@H](CO)[C@@H](O)c1ccccc1)[C@H]1CC[C@H]2[C@@H]3CC[C@@H]4C[C@H](O)CC[C@]4(C)[C@H]3C[C@H](O)[C@]12C | > 250 µg/mL | > 250 µg/mL | > 250 µg/mL | 62.5 µg/mL (≈ 115 µM) | > 250 µg/mL | 60 µg/mL (≈ 111 µM) | > 250 µg/mL | > 250 µg/mL | > 250 µg/mL | > 250 µg/mL | > 250 µg/mL | > 250 µg/mL | > 250 µg/mL | > 250 µg/mL | 220 µg/mL (≈ 406 µM) | > 250 µg/mL | > 250 µg/mL |
| C[C@H](CCC(=O)N[C@@H](CO)[C@@H](O)c1ccc([N+](=O)[O-])cc1)[C@H]1CC[C@H]2[C@@H]3CC[C@@H]4C[C@H](O)CC[C@]4(C)[C@H]3C[C@H](O)[C@]12C | > 250 µg/mL | > 250 µg/mL | > 250 µg/mL | > 250 µg/mL | > 250 µg/mL | 30 µg/mL (≈ 51.1 µM) | 10 µg/mL (≈ 17 µM) | > 250 µg/mL | > 250 µg/mL | > 250 µg/mL | > 250 µg/mL | > 250 µg/mL | > 250 µg/mL | > 250 µg/mL | > 250 µg/mL | > 250 µg/mL | > 250 µg/mL |
| C[C@H](CCC(=O)N[C@H](CO)[C@H](O)c1ccccc1)[C@H]1CC[C@H]2[C@@H]3C(O)C[C@@H]4C[C@H](O)CC[C@]4(C)[C@H]3C[C@H](O)[C@]12C (some centres not stated) | > 250 µg/mL | > 250 µg/mL | > 250 µg/mL | > 250 µg/mL | > 250 µg/mL | 40 µg/mL (≈ 71.7 µM) | 60 µg/mL (≈ 108 µM) | > 250 µg/mL | > 250 µg/mL | > 250 µg/mL | > 250 µg/mL | > 250 µg/mL | > 250 µg/mL | > 250 µg/mL | 40 µg/mL (≈ 71.7 µM) | > 250 µg/mL | > 250 µg/mL |
| C[C@H](CCC(=O)N[C@H](CO)[C@H](O)c1ccccc1)[C@H]1CC[C@H]2[C@@H]3CC[C@@H]4C[C@H](O)CC[C@]4(C)[C@H]3C[C@H](O)[C@]12C | > 250 µg/mL | > 250 µg/mL | > 250 µg/mL | > 250 µg/mL | > 250 µg/mL | 25 µg/mL (≈ 46.1 µM) | 60 µg/mL (≈ 111 µM) | > 250 µg/mL | > 250 µg/mL | > 250 µg/mL | > 250 µg/mL | > 250 µg/mL | > 250 µg/mL | > 250 µg/mL | 40 µg/mL (≈ 73.8 µM) | 40 µg/mL (≈ 73.8 µM) | > 250 µg/mL |
| C[C@H](CCC(=O)N[C@@H](CO)[C@@H](O)c1ccc([N+](=O)[O-])cc1)[C@H]1CC[C@H]2[C@@H]3C(O)C[C@@H]4C[C@H](O)CC[C@]4(C)[C@H]3C[C@H](O)[C@]12C (some centres not stated) | > 250 µg/mL | > 250 µg/mL | > 250 µg/mL | > 250 µg/mL | > 250 µg/mL | 40 µg/mL (≈ 66.4 µM) | > 250 µg/mL | > 250 µg/mL | > 250 µg/mL | > 250 µg/mL | > 250 µg/mL | > 250 µg/mL | > 250 µg/mL | > 250 µg/mL | > 250 µg/mL | 75 µg/mL (≈ 124 µM) | > 250 µg/mL |
| C[C@H](CCC(=O)N[C@H](CO)[C@H](O)c1ccc([N+](=O)[O-])cc1)[C@H]1CC[C@H]2[C@@H]3CC[C@@H]4C[C@H](O)CC[C@]4(C)[C@H]3C[C@H](O)[C@]12C | > 250 µg/mL | > 250 µg/mL | > 250 µg/mL | > 250 µg/mL | > 250 µg/mL | 4 µg/mL (≈ 6.82 µM) | 15 µg/mL (≈ 25.6 µM) | > 250 µg/mL | > 250 µg/mL | > 250 µg/mL | > 250 µg/mL | > 250 µg/mL | > 250 µg/mL | > 250 µg/mL | 7.5 µg/mL (≈ 12.8 µM) | 7.5 µg/mL (≈ 12.8 µM) | > 250 µg/mL |

— ChEMBL document CHEMBL1148274, “Bile acid amides derived from chiral amino alcohols: novel antimicrobials and antifungals” (Bioorg Med Chem Lett, 2004)
